According to ChEMBL document CHEMBL2390921, “A novel benzazepinone sodium channel blocker with oral efficacy in a rat model of neuropathic pain” (Bioorg Med Chem Lett, 2013):

What was measured:
[1] = target: Cannabinoid receptor 2 (Homo sapiens) (UniProt P34972); assay: Binding affinity to CB2 receptor (unknown origin) at 25 uM relative to control
hERG (KCNH2) = hERG (KCNH2) (Homo sapiens, UniProt Q12809); assay: Displacement of [35S]-MK0499 from human ERG expressed in HEK293 cell membranes at 10 uM after 2 hrs by liquid scintillation counting analysis relative to control; settings: membranes of HEK293 cells that express human ERG, probe [35S]-MK0499
How it was run: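 hERG binding assay measuring displacement of 35S-labelled MK-0499, a known hERG blocker.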

[2] = target: T1, Prostaglandin E2 receptor EP1 subtype (Homo sapiens) (UniProt P34995); assay: Binding affinity to prostaglandin receptor EP1 (unknown origin) at 25 uM relative to control
T1 sequence (whole entry): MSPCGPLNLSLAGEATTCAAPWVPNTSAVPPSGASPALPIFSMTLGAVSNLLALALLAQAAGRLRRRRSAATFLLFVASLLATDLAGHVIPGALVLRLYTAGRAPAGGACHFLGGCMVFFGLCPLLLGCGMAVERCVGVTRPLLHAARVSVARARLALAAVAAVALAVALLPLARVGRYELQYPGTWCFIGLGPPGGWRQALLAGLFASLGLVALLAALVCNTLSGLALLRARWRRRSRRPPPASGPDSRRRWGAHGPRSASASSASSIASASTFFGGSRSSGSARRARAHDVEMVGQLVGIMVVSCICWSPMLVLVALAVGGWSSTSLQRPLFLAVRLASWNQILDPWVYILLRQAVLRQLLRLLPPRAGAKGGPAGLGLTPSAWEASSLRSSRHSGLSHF

[3] = target: Sodium channel protein type 8 subunit alpha (Homo sapiens) (UniProt Q9UQD0); assay: Binding affinity to inactivated state of NaV1.6 channel (unknown origin) by whole-cell patch clamp assay
Chain of Sodium channel protein type 8 subunit alpha (Homo sapiens) (Q9UQD0 whole entry, looked up): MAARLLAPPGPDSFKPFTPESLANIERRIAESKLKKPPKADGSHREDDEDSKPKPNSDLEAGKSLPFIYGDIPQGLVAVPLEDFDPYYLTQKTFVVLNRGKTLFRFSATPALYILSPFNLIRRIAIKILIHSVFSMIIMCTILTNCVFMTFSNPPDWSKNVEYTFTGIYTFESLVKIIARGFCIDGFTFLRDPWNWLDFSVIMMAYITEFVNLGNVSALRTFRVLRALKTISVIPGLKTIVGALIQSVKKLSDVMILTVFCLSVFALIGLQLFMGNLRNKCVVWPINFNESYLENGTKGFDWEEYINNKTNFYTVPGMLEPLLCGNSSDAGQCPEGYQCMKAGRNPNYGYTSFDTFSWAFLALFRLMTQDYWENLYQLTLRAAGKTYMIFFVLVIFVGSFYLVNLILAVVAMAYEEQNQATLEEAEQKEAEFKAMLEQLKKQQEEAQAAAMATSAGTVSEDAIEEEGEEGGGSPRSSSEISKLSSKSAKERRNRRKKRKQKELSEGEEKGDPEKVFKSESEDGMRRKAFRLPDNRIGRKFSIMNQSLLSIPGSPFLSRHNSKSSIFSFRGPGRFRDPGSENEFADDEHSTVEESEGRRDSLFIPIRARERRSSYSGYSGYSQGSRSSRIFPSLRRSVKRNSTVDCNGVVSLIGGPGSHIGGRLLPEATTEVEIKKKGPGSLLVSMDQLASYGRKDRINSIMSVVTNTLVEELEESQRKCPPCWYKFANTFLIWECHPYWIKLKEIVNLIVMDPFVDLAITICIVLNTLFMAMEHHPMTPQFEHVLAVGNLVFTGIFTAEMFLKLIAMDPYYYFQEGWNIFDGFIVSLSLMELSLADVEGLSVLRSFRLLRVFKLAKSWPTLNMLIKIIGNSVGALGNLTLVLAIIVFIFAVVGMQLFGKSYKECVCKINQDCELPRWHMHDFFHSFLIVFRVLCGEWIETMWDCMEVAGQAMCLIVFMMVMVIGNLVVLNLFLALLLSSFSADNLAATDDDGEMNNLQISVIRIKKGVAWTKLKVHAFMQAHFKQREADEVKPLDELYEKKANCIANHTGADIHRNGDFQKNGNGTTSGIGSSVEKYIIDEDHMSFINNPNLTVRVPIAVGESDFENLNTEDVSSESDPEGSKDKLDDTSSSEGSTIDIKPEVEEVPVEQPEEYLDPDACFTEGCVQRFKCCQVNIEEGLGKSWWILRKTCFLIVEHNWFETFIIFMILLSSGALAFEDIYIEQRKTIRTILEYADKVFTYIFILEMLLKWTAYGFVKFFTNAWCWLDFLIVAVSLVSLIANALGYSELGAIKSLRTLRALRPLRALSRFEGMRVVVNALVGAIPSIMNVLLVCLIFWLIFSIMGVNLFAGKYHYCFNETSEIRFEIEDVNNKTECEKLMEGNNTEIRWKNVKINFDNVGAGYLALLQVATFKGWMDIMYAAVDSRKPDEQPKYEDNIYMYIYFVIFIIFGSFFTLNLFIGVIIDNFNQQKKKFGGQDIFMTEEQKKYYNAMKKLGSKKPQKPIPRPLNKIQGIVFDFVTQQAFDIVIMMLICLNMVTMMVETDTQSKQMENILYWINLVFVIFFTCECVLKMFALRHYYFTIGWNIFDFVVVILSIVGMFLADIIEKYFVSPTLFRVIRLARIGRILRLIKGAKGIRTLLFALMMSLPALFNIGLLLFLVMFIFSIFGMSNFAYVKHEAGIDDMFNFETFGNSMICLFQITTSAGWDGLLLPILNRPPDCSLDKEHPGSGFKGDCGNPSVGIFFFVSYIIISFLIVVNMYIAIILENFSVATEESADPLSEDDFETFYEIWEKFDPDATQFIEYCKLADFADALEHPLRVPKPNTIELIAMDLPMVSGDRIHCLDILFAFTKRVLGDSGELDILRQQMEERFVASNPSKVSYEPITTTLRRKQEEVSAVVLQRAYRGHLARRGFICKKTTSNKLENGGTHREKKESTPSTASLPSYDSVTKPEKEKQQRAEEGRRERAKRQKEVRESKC
How it was run: (§1)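 Manual whole-cell voltage clamp measuring block of resting and inactivated channel states at room temperature. Data acquired at 50 kHz, filtered at 10 kHz. Bath: 40 mM NaCl, 120 mM NMDG-Cl, 1 mM KCl, 2.7 mM CaCl2, 0.5 mM MgCl2, 10 mM NMDG-HEPES, pH 7.4.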

[4] = target: Sodium channel protein type 9 subunit alpha (Homo sapiens, UniProt Q15858); assay: Binding affinity to resting state of human NaV1.7 channel by whole-cell patch clamp assay; how it was run: as §1
Chain of Sodium channel protein type 9 subunit alpha (Q15858 whole entry, looked up): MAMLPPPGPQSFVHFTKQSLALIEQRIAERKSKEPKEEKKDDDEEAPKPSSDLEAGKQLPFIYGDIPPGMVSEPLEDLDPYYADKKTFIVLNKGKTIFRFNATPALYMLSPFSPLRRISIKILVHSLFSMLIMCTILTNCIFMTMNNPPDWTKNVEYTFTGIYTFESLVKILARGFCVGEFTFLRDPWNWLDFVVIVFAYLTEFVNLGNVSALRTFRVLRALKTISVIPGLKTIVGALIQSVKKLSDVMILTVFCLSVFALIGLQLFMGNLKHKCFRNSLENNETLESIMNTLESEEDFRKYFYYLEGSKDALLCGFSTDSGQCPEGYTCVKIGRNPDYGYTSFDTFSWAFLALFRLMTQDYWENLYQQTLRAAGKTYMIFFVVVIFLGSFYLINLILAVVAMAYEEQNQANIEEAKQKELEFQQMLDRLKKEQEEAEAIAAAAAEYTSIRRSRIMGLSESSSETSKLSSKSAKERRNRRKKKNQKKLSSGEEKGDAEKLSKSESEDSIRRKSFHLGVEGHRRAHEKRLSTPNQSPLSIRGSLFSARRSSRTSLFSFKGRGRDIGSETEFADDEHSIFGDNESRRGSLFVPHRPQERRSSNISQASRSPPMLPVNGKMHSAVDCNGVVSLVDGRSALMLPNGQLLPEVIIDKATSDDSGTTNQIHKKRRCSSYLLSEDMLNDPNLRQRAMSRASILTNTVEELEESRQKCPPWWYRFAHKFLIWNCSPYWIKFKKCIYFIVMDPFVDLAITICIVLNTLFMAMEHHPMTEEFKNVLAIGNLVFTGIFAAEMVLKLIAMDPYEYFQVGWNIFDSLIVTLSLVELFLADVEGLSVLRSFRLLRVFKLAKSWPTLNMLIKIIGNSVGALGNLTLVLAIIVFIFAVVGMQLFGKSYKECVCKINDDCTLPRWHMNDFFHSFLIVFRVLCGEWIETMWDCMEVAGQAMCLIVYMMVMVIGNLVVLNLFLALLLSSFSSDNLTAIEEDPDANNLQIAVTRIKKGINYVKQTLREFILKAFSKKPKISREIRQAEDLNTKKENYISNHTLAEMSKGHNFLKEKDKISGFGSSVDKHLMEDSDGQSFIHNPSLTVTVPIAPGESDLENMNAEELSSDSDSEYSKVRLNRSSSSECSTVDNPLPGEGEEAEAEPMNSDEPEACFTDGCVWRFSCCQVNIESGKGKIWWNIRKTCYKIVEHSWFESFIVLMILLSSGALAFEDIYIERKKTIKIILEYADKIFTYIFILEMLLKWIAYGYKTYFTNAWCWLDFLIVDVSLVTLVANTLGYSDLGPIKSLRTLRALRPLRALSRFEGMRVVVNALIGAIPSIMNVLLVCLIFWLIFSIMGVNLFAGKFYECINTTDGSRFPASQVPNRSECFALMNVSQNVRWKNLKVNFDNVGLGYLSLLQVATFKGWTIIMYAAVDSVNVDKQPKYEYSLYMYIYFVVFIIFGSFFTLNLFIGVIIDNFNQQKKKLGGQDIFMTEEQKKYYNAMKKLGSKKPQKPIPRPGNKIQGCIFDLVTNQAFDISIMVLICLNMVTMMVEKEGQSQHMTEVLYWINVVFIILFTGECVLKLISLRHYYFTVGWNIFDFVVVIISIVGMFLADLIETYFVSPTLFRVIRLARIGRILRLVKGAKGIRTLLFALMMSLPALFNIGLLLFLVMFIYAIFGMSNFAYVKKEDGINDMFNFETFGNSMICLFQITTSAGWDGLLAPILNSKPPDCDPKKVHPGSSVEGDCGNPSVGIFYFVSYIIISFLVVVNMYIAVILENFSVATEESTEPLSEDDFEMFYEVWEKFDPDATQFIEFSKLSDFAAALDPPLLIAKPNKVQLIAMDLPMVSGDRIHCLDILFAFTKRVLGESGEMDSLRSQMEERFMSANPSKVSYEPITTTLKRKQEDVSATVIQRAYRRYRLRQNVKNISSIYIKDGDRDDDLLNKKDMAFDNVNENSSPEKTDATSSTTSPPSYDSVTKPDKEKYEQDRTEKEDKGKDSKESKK

Rattus norvegicus = assay: Analgesic activity in rat spinal nerve ligation neuropathic pain model assessed as reversal of allodynia at 10 mg/kg, po measured at 8 hrs relative to control; format: functional
How it was run: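 Rat spinal nerve ligation model. Seven days after surgery, rats received a single oral dose (3, 10 or 30 mg/kg) of test agent or vehicle. Tactile allodynia was scored at 2, 4, 8 and 24 h post-dose with calibrated von Frey filaments using an up-down paradigm. Threshold is the force giving a 50% withdrawal rate. %MPE = (post-compound − post-SNL)/(pre-SNL − post-SNL) × 100, where 100% is full reversal.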

Chain of Cannabinoid receptor 2 (Homo sapiens) (P34972 whole entry): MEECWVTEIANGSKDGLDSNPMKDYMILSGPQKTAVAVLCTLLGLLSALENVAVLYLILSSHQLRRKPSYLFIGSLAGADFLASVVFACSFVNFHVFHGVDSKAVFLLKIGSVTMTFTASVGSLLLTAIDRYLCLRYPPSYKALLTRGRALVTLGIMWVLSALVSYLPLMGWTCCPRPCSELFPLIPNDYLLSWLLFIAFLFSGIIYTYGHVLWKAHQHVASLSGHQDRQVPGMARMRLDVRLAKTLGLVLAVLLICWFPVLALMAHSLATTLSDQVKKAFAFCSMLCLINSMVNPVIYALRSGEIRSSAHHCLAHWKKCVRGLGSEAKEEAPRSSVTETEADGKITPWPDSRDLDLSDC

- Activity [1]: < 50%
- Activity [2]: < 50%
- K [3]: 3.88 µM
- K [4]: 24 µM
Structure (SMILES): O=C(N[C@H](Cc1ccccc1F)C(=O)N[C@@H]1CCc2c(F)c(F)cc(F)c2N(C2CC2)C1=O)C1CC1C(F)(F)F (stereo partly specified)
- inhibition at 2 h, 10 µM (hERG (KCNH2)): 26%
- Activity (Rattus norvegicus): 20%
